Values after ≈ are worked out from the molar mass of the structure shown. Active and inactive are the calls of the source. The calls are words filed in the database; no cut-off is given here.
What was measured:
Candida albicans [1] = assay: Antifungal activity against Candida albicans isolate 17 grown in RPMI 1640 medium incubated for 24 hrs by microdilution method; format: functional; details: isolate 17, 24 h
Procedure, shortened: (§1)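 C. albicans standard strain SC5314 and clinical isolates g5 and 17# tested by broth microdilution in YNB or RPMI 1640 medium. Plates incubated at 35 °C for up to 72 h, with visual readings taken at 24 h. MIC taken as the lowest concentration preventing visible growth.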

Ceratobasidium cereale = assay: Antifungal activity against Rhizoctonia cerealis assessed as reduction in growth at 50 mg/l by mycelium growth rate method relative to control; format: functional
Procedure, shortened: (§2)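 Mycelium growth rate method against S. sclerotiorum, P. capsici, P. piricola, R. cerealis, W. anthracnose and R. bakanae. Each compound tested at 50 mg/L, with chlorothalonil and PTB as controls. Relative inhibitory ratio (%) calculated from mycelial growth.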

Candida albicans [2] = assay: Antifungal activity against Candida albicans SC5314 grown in RPMI 1640 medium incubated for 24 hrs by microdilution method; format: functional; details: SC5314, 24 h; procedure, shortened: as §1
Candida albicans [3] = assay: Inhibition of Candida albicans AHAS catalytic subunit at 10 uM using pyruvate as substrate measured after 30 mins by colorimetric method relative to control
Procedure, shortened: (§3)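 Colorimetric assay in 50 mM potassium phosphate pH 7.0 with 50 mM pyruvate, 1 mM thiamine diphosphate, 10 mM MgCl2 and 10 μM FAD. Incubated 30 min at 37 °C for plant AHAS and 30 °C for fungal AHAS. Acetolactate formed was then quantified.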

Candida albicans [4] = assay: Inhibition of Candida albicans AHAS catalytic subunit at 100 uM using pyruvate as substrate measured after 30 mins by colorimetric method relative to control; procedure, shortened: as §3
Candida albicans [5] = assay: Antifungal activity against Candida albicans isolate g5 grown in RPMI 1640 medium incubated for 24 hrs by microdilution method; format: functional; details: isolate g5, 24 h; procedure, shortened: as §1
Candida albicans [6] = assay: Antifungal activity against Candida albicans SC5314 grown in YNB medium incubated for 24 hrs by microdilution method; format: functional; details: SC5314, 24 h; procedure, shortened: as §1
Candida albicans [7] = assay: Antifungal activity against Candida albicans isolate 17 grown in YNB medium incubated for 24 hrs by microdilution method; format: functional; details: isolate 17, 24 h; procedure, shortened: as §1
Candida albicans [8] = assay: Antifungal activity against Candida albicans isolate g5 grown in YNB medium incubated for 24 hrs by microdilution method; format: functional; details: isolate g5, 24 h; procedure, shortened: as §1
Arabidopsis thaliana [9] = assay: Inhibition of Arabidopsis thaliana AHAS catalytic subunit using pyruvate as substrate at 100 uM measured after 30 mins by colorimetric method relative to control; procedure, shortened: as §3
Arabidopsis thaliana [10] = assay: Inhibition of Arabidopsis thaliana AHAS catalytic subunit using pyruvate as substrate at 10 uM measured after 30 mins by colorimetric method relative to control; procedure, shortened: as §3
[11] = test system: Brassica rapa subsp. oleifera; assay: Herbicidal activity against Brassica campestris L assessed as inhibition of rape root growth at 100 mg/l root growth incubated for 48 hrs relative to control; format: functional
Procedure, shortened: (§4)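 Rape seeds soaked in distilled water for 4 h, then placed on filter paper wetted with inhibitor solution, 15 seeds per 6-cm dish. Germinated in the dark at 28 °C for 48 h. Mean length of 10 roots per plate measured.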

[12] = test system: Brassica rapa subsp. oleifera; assay: Herbicidal activity against Brassica campestris L assessed as inhibition of rape root growth at 10 mg/l root growth incubated for 48 hrs relative to control; format: functional; procedure, shortened: as §4
Sclerotinia sclerotiorum = assay: Antifungal activity against Sclerotinia sclerotiorum assessed as reduction in growth at 50 mg/l by mycelium growth rate method relative to control; format: functional; procedure, shortened: as §2
Phytophthora capsici = assay: Antifungal activity against Phytophthora capsici assessed as reduction in growth at 50 mg/l by mycelium growth rate method relative to control; format: functional; procedure, shortened: as §2
[13] = test system: Botryosphaeria berengeriana; assay: Antifungal activity against Physalospora pyricola assessed as reduction in growth at 50 mg/l by mycelium growth rate method relative to control; format: functional; procedure, shortened: as §2
Colletotrichum = assay: Antifungal activity against Colletotrichum (W. anthracnose) assessed as reduction in growth at 50 mg/l by mycelium growth rate method relative to control; format: functional; procedure, shortened: as §2
Fusarium fujikuroi = assay: Antifungal activity against Gibberella fujikuroi assessed as reduction in growth at 50 mg/l by mycelium growth rate method relative to control; format: functional; procedure, shortened: as §2
Mythimna separata = assay: Insecticidal activity against Mythimna separata assessed as larval mortality at 600 mg/l by leaf-dip method; format: functional
Tobacco mosaic virus [14] = assay: Antiviral activity against Tobacco mosaic virus inoculated in Nicotiana tabacum leaves assessed as passivation by measuring local lesion numbers at 500 mg/l pre-incubated with virus for 30 mins followed by inoculation and measured up to 4 days; format: functional
Procedure, shortened: (§5)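 Passivation assay: TMV mixed with an equal volume of compound solution for 30 min, then rubbed onto the left half of N. tabacum L. leaves. The right half received virus mixed with solvent as control. Local lesions counted 3–4 days after inoculation. Compounds tested at 500 or 100 mg/L.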

Tobacco mosaic virus [15] = assay: Antiviral activity against Tobacco mosaic virus inoculated in Nicotiana tabacum leaves assessed as passivation by measuring local lesion numbers at 100 mg/l pre-incubated with virus for 30 mins followed by inoculation and measured up to 4 days; format: functional; procedure, shortened: as §5
[16] = Inhibition of SARS coronavirus M protease using AVLQSGFRKK as substrate by FRET assay; set-up: species or system Severe acute respiratory syndrome-related coronavirus
Procedure, shortened: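 Purified SARS-CoV Mpro assayed by FRET. Protein, compound and substrate were preheated at 37 °C and oscillated. Fluorescence (ex 320/em 405 nm) was read every 5 s for 200 reads. IC50 from V0/V = 1+[I]/IC50.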

[17] = test system: Severe acute respiratory syndrome-related coronavirus; assay: Inhibition of SARS coronavirus M protease using AVLQSGFRKK as substrate at 20 uM by FRET assay relative to control
Procedure, shortened: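 Purified SARS-CoV Mpro assayed by FRET. Protein, compound and substrate were preheated at 37 °C and oscillated. Fluorescence (ex 320/em 405 nm) was read every 5 s for 200 reads.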

[18] = Cytotoxicity against HEK293T cells assessed as reduction in cell growth incubated for 48 hrs by MTT assay; format: cell-based, HEK-293T; details: human
Procedure, shortened: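 293T cells in logarithmic phase seeded at 12000 cells/well overnight, then exposed to a range of compound concentrations for 48 h. MTT added for a further 4 h, formazan dissolved in DMSO, and OD570 read. CC50 is the concentration reducing viability by 50%.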

[19] = test system: SARS coronavirus M protease; assay: Selectivity index, ratio of CC50 for HEK293T cells to IC50 for SARS coronavirus M protease; format: toxicity; details: human, read-out: Ratio CC50/IC50
Procedure, shortened: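 Medium discarded, DMSO added, OD570 read; CC50 is the concentration cutting viability by 50%. IC50 from the 37 °C Mpro FRET assay (ex 320/em 405 nm) via V0/V = 1+[I]/IC50.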

Row | Compound | MIC (Candida albicans [1]) [µg/mL] | inhibition at 50 µg/mL (Ceratobasidium cereale) [%] | MIC (Candida albicans [2]) [µg/mL] | inhibition (Candida albicans [3]) [%] | inhibition (Candida albicans [4]) [%] | MIC (Candida albicans [5]) [µg/mL] | MIC (Candida albicans [6]) [µg/mL] | MIC (Candida albicans [7]) [µg/mL] | MIC (Candida albicans [8]) [µg/mL] | inhibition (Arabidopsis thaliana [9]) [%] | inhibition (Arabidopsis thaliana [10]) [%] | inhibition (INH) [11] [%] | inhibition (INH) [12] [%] | inhibition at 50 µg/mL (Sclerotinia sclerotiorum) [%] | inhibition at 50 µg/mL (Phytophthora capsici) [%] | inhibition at 50 µg/mL [13] [%] | inhibition at 50 µg/mL (Colletotrichum) [%] | inhibition at 50 µg/mL (Fusarium fujikuroi) [%] | mortality at 600 µg/mL (Mythimna separata) [%] | inhibition at 500 µg/mL (Tobacco mosaic virus [14]) [%] | other results
1 | COc1nc(OC)nc(Sc2ccc(Br)cc2C#N)n1 | > 100 | 66.7 | > 100 | 37.4 | 81.1 | > 100 | > 100 | > 100 | > 100 | 85.5 | 57.3 | 14 | 0 | 19.4 | 8.3 | 70.3 | 21.4 | 30.3 | 20 | 0 | inhibition (Tobacco mosaic virus [15]): inactive; IC50 [16]: 4.54 µM; inhibition [17]: 100%; CC50 at 48 h [18]: 53.5 µM
2 | COc1nc(OC)nc(Sc2ccc(F)cc2C#N)n1 | 100 (≈ 342 µM) | 57.1 | 100 (≈ 342 µM) | 36.4 | 85.1 | 100 (≈ 342 µM) | 50 (≈ 171 µM) | 25 (≈ 85.5 µM) | 50 (≈ 171 µM) | 71.2 | 59.2 | 60.3 | 4.6 | 33.3 | 25 | 75 | 40.5 | 33.3 | 20 | 26.4 | inhibition (Tobacco mosaic virus [15]): inactive; IC50 [16]: 4.47 µM; inhibition [17]: 100%; selectivity ratio [19]: 44.5; CC50 at 48 h [18]: > 200 µM
3 | COc1nc(OC)nc(Sc2cccc(I)c2C#N)n1 | > 100 | 52.4 | > 100 | 45.4 | 69.3 | > 100 | > 100 | > 100 | > 100 | 66.7 | 51.6 | 51.6 | 0 | 11.1 | 8.3 | 29.7 | 33.3 | 30.3 | 45 | 22.8 | inhibition (Tobacco mosaic virus [15]): inactive; IC50 [16]: 3.3 µM; inhibition [17]: 100%; CC50 at 48 h [18]: 30.5 µM
